Legend:
Plasmodium berghei [1] = test: Antimalarial activity against Plasmodium berghei infected in Swiss Webster mouse assessed as mouse survival rate at 200 mg/kg administered once daily via oral gavage for 4 consecutive days beginning 1 hr after infection measured on day 14 post infection relative to control; assay type: functional
Summary of the method: (§1)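 P. berghei-infected erythrocytes taken from a previously infected mouse were injected intraperitoneally. Oral dosing, once daily for 4 consecutive days, began 1 h after infection, in polyethylene glycol 300/propylene glycol/water (55/25/20 by weight). Chloroquine at 30 mg/kg was the positive control, with a vehicle-only group. Percent survival was recorded daily from day 4 to day 20.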

Plasmodium berghei [2] = test: Antimalarial activity against Plasmodium berghei infected in Swiss Webster mouse assessed as mouse survival rate at 100 mg/kg administered once daily via oral gavage for 4 consecutive days beginning 1 hr after infection measured on day 20 post infection relative to control; assay type: functional
Summary of the method: (§2)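 Mice given an intraperitoneal injection of P. berghei-infected erythrocytes taken from a previously infected animal. Oral dosing once daily for 4 consecutive days, starting 1 h after infection. Vehicle: polyethylene glycol 300/propylene glycol/water (weight ratio 55/25/20). Percent survival recorded daily from day 4 to day 20. Chloroquine 30 mg/kg and vehicle-only groups served as controls.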

Plasmodium berghei [3] = test: Antimalarial activity against Plasmodium berghei infected in Swiss Webster mouse assessed as mouse survival rate at 200 mg/kg administered once daily via oral gavage for 4 consecutive days beginning 1 hr after infection measured on day 12 post infection relative to control; assay type: functional; summary of the method: as §1
Plasmodium berghei [4] = test: Antimalarial activity against Plasmodium berghei infected in Swiss Webster mouse assessed as mouse survival rate at 100 mg/kg administered once daily via oral gavage for 4 consecutive days beginning 1 hr after infection measured on day 15 post infection relative to control; assay type: functional; summary of the method: as §2
Plasmodium berghei [5] = test: Antimalarial activity against Plasmodium berghei infected in Swiss Webster mouse assessed as mouse survival rate at 200 mg/kg administered once daily via oral gavage for 4 consecutive days beginning 1 hr after infection measured on day 13 post infection relative to control; assay type: functional; summary of the method: as §1
Plasmodium berghei [6] = test: Antimalarial activity against Plasmodium berghei infected in Swiss Webster mouse assessed as mouse survival rate at 200 mg/kg administered once daily via oral gavage for 4 consecutive days beginning 1 hr after infection measured on day 9 post infection relative to control; assay type: functional; summary of the method: as §1
Plasmodium berghei [7] = test: Antimalarial activity against Plasmodium berghei infected in Swiss Webster mouse assessed as mouse survival rate at 100 mg/kg administered once daily via oral gavage for 4 consecutive days beginning 1 hr after infection measured from day 16 to day 19 post infection relative to control; assay type: functional; summary of the method: as §2
Plasmodium berghei [8] = test: Antimalarial activity against Plasmodium berghei infected in Swiss Webster mouse assessed as mouse survival rate at 200 mg/kg administered once daily via oral gavage for 4 consecutive days beginning 1 hr after infection measured on day 11 post infection relative to control; assay type: functional; summary of the method: as §1
Plasmodium berghei [9] = test: Antimalarial activity against Plasmodium berghei infected in Swiss Webster mouse assessed as mouse survival rate at 200 mg/kg administered once daily via oral gavage for 4 consecutive days beginning 1 hr after infection measured on day 7 post infection relative to control; assay type: functional; summary of the method: as §1
Plasmodium berghei [10] = test: Antimalarial activity against Plasmodium berghei infected in Swiss Webster mouse assessed as mouse survival rate at 200 mg/kg administered once daily via oral gavage for 4 consecutive days beginning 1 hr after infection measured on day 4 post infection relative to control; assay type: functional; summary of the method: as §1
Plasmodium berghei [11] = test: Antimalarial activity against Plasmodium berghei infected in Swiss Webster mouse assessed as mouse survival rate at 200 mg/kg administered once daily via oral gavage for 4 consecutive days beginning 1 hr after infection measured on day 20 post infection relative to control; assay type: functional; summary of the method: as §1
Plasmodium berghei [12] = test: Antimalarial activity against Plasmodium berghei infected in Swiss Webster mouse assessed as mouse survival rate at 200 mg/kg administered once daily via oral gavage for 4 consecutive days beginning 1 hr after infection measured on day 6 post infection relative to control; assay type: functional; summary of the method: as §1
Plasmodium berghei [13] = test: Antimalarial activity against Plasmodium berghei infected in Swiss Webster mouse assessed as mouse survival rate at 200 mg/kg administered once daily via oral gavage for 4 consecutive days beginning 1 hr after infection measured on day 5 post infection relative to control; assay type: functional; summary of the method: as §1
Plasmodium berghei [14] = test: Antimalarial activity against Plasmodium berghei infected in Swiss Webster mouse assessed as mouse survival rate at 200 mg/kg administered once daily via oral gavage for 4 consecutive days beginning 1 hr after infection measured on day 15 post infection relative to control; assay type: functional; summary of the method: as §1
Plasmodium berghei [15] = test: Antimalarial activity against Plasmodium berghei infected in Swiss Webster mouse assessed as mouse survival rate at 200 mg/kg administered once daily via oral gavage for 4 consecutive days beginning 1 hr after infection measured on day 10 post infection relative to control; assay type: functional; summary of the method: as §1
Plasmodium berghei [16] = test: Antimalarial activity against Plasmodium berghei infected in Swiss Webster mouse assessed as mouse survival rate at 1.1 mg/kg administered once daily via oral gavage for 4 consecutive days beginning 1 hr after infection measured on day 4 post infection relative to control; assay type: functional; summary of the method: as §2
Plasmodium berghei [17] = test: Antimalarial activity against Plasmodium berghei infected in Swiss Webster mouse assessed as mouse survival rate at 1.1 mg/kg administered once daily via oral gavage for 4 consecutive days beginning 1 hr after infection measured on day 5 post infection relative to control; assay type: functional; summary of the method: as §2
Plasmodium falciparum = test: Antimalarial activity against Plasmodium falciparum 3D7 0087/N9 infected in NOD/SCID IL2R gamma null mouse assessed as compound concentration in whole blood require to reduce parasitemia in peripheral blood administered once daily via oral gavage for 4 consecutive days measured on day 7 post infection; assay type: functional
Plasmodium berghei [18] = test: Antimalarial activity against Plasmodium berghei infected in Swiss Webster mouse assessed as mouse survival rate at 200 mg/kg administered once daily via oral gavage for 4 consecutive days beginning 1 hr after infection measured from day 16 to day 19 post infection relative to control; assay type: functional; summary of the method: as §1
[19] = Clearance in CD1 mouse at 5 mg/kg, iv by HPLC/MS analysis; assay type: ADME, organism-based; conditions: in vivo
Summary of the method: (§3)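 Female CD-1 mice, male SD rats and beagle dogs received 5 mg/kg either iv or by oral gavage. Vehicle was PEG 300/propylene glycol/water (55/25/20, pH 6). Blood was sampled and drug measured by HPLC-MS/MS.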

[20] = Volume of distribution at steady state in CD1 mouse at 5 mg/kg, iv by HPLC/MS analysis; assay type: ADME, organism-based; conditions: in vivo, read-out: Vdss
Summary of the method: (§4)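 Female CD-1 mice, male SD rats or beagle dogs given 5 mg/kg by iv injection or oral gavage. Formulation was PEG300/propylene glycol/water 55/25/20, pH 6. Blood samples analysed by HPLC–MS/MS; parameters include AUC0-inf extrapolated to infinity and terminal half-life.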

[21] = Oral bioavailability in CD1 mouse at 5 mg/kg by HPLC/MS analysis; assay type: ADME, organism-based; conditions: in vivo; summary of the method: as §4
[22] = Cmax in CD1 mouse plasma at 5 mg/kg, po via gavage by HPLC/MS analysis; assay type: ADME, organism-based; set-up: dose 5 mg/kg, route oral; summary of the method: as §3
[23] = AUC (0 to infinity) in CD1 mouse at 5 mg/kg, iv by HPLC/MS analysis; assay type: ADME, organism-based; set-up: dose 5 mg/kg, time infinity, route intravenous; conditions: in vivo
[24] = Tmax in CD1 mouse plasma at 5 mg/kg, po via gavage by HPLC/MS analysis; assay type: ADME, organism-based; summary of the method: as §4
[25] = AUC (0 to infinity) in CD1 mouse at 5 mg/kg, po via gavage by HPLC/MS analysis; assay type: ADME, organism-based; set-up: dose 5 mg/kg, time infinity, route oral; conditions: in vivo

| SMILES | survival at 200 mg/kg (Plasmodium berghei [1]) [%] | survival at 100 mg/kg (Plasmodium berghei [2]) [%] | survival at 200 mg/kg (Plasmodium berghei [3]) [%] | survival at 100 mg/kg (Plasmodium berghei [4]) [%] | survival at 200 mg/kg (Plasmodium berghei [5]) [%] | survival at 200 mg/kg (Plasmodium berghei [6]) [%] | survival at 100 mg/kg (Plasmodium berghei [7]) [%] | survival at 200 mg/kg (Plasmodium berghei [8]) [%] | survival at 200 mg/kg (Plasmodium berghei [9]) [%] | survival at 200 mg/kg (Plasmodium berghei [10]) [%] | survival at 200 mg/kg (Plasmodium berghei [11]) [%] | survival at 200 mg/kg (Plasmodium berghei [12]) [%] | survival at 200 mg/kg (Plasmodium berghei [13]) [%] | survival at 200 mg/kg (Plasmodium berghei [14]) [%] | survival at 200 mg/kg (Plasmodium berghei [15]) [%] | other results |
| --- | --- | --- | --- | --- | --- | --- | --- | --- | --- | --- | --- | --- | --- | --- | --- | --- |
| CCCC1(O)CN(C(=O)c2cnc(Oc3ccc4c(c3C)B(O)OC4)cn2)C1 | 100 | 0 | 100 | 80 | 100 | 100 | 20 | 100 | 100 | 100 | 0 | 100 | 100 | 100 | 100 | – |
| Cc1c(Oc2cnc(C(=O)N3CC(O)(C(F)(F)F)C3)cn2)ccc2c1B(O)OC2 | – | 100 | – | 100 | – | – | 100 | – | – | – | – | – | – | – | – | survival at 1.1 mg/kg (Plasmodium berghei [16]): 100%; survival at 1.1 mg/kg (Plasmodium berghei [17]): 100% |
| CCC1(O)CN(C(=O)c2cnc(Oc3ccc4c(c3C)B(O)OC4)cn2)C1 | 100 | – | 100 | – | 100 | 100 | – | 100 | 100 | 100 | 80 | 100 | 100 | 100 | 100 | AUCED90 (Plasmodium falciparum): 1.6 µg.hr/ml/day; survival at 200 mg/kg (Plasmodium berghei [18]): 80% |
| Cc1c(Oc2cnc(C(=O)NCCO)cn2)ccc2c1B(O)OC2 | – | – | – | – | – | 80 | – | – | 100 | 100 | – | 100 | 100 | – | 0 | clearance [19]: 2.65 mL/min/kg; Vd [20]: 0.636 L/kg; bioavailability [21]: 94%; Cmax [22]: 4300 ng/mL; AUC(0-inf) [23]: 31400 ng·h/mL; Tmax [24]: 1 h; AUC(0-inf) [25]: 29600 ng·h/mL |

From ChEMBL document CHEMBL4038305, “Benzoxaborole Antimalarial Agents. Part 5. Lead Optimization of Novel Amide Pyrazinyloxy Benzoxaboroles and Identification of a Preclinical Candidate” (J Med Chem, 2017)
